For data set [1], the system named is Trichophyton rubrum. Put plainly: Antifungal activity against Trichophyton rubrum at 500 ug/ml after 72 hrs by agar diffusion method. The class given is functional. The note with it: read-out: DIZ. An outline of the steps: (§1)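 Fungal spores were suspended in normal saline (one loopful in 3 mL) and lawned on agar plates. Wells were punched with a sterile cork borer and loaded with test compound in DMSO at the different concentrations. A DMSO solvent control was included. Petri dishes were prepared in triplicate and held at 25 °C for 72 h.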
In general terms: A growth-free zone around the sample is the usual read-out of agar diffusion tests.

Data set [2] concerns Staphylococcus aureus. In words: Antibacterial activity against Staphylococcus aureus assessed as zone of inhibition at 500 ug/ml after 24 hrs by agar diffusion method. The note with it: read-out: IZ. The class given is functional. The essentials:
(§2)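 Well diffusion on Mueller-Hinton agar seeded with 24 h old bacterial cultures. Test compounds were dissolved in DMSO at 1 and 0.5 mg/mL and added to labeled wells. Plates were incubated 24 h at 37 °C. The inhibition zone around each well was measured in mm. Triplicate experiments, standard deviation calculated.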

The subject of data set [3] is Escherichia coli. Put plainly: Antibacterial activity against Escherichia coli ATCC 25922 assessed as zone of inhibition at 500 ug/ml after 24 hrs by agar diffusion method. The note with it: ATCC 25922, 24 h, read-out: IZ. The class given is functional. The essentials:
as §2

In data set [4] the test system is Clostridium perfringens. Put plainly: Antibacterial activity against Clostridium perfringens assessed as zone of inhibition at 1000 ug/ml after 24 hrs by agar diffusion method. The note with it: read-out: IZ. The class given is functional. An outline of the steps:
(§3)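 Well diffusion on Mueller-Hinton agar seeded with 24 h old cultures. Compounds dissolved in DMSO at 1 and 0.5 mg/mL and added to wells punched with a sterile cork borer, with a DMSO-only control. Plates incubated 24 h at 37 °C. Read-out was the inhibition zone in mm, run in triplicate, standard deviation calculated.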

The test system of data set [5] is Bacillus subtilis. Put plainly: Antibacterial activity against Bacillus subtilis assessed as zone of inhibition at 500 ug/ml after 24 hrs by agar diffusion method. The class given is functional. The note with it: read-out: IZ. An outline of the steps:
as §2

Data set [6] relates to Pseudomonas aeruginosa. Put plainly: Antibacterial activity against Pseudomonas aeruginosa ATCC 27853 assessed as zone of inhibition at 500 ug/ml after 24 hrs by agar diffusion method. The note with it: ATCC 27853, 24 h, read-out: IZ. The class given is functional. The essentials:
as §2

Data set [7] has as its system Clostridium perfringens. In words: Antibacterial activity against Clostridium perfringens assessed as zone of inhibition at 500 ug/ml after 24 hrs by agar diffusion method. The class given is functional. The note with it: read-out: IZ. The essentials: as §3
Data set [8] concerns Nannizzia gypsea. In words: Antifungal activity against Microsporum gypseum at 500 ug/ml after 72 hrs by agar diffusion method. The class given is functional. The note with it: read-out: DIZ. The essentials: as §1
In data set [9] the test system is Salmonella typhimurium. Put plainly: Antibacterial activity against Salmonella Typhimurium assessed as zone of inhibition at 1000 ug/ml after 24 hrs by agar diffusion method. The note with it: Salmonella enterica, read-out: IZ. The class given is functional, Salmonella enterica subsp. enterica serovar Typhimurium. The essentials:
as §2

The test system of data set [10] is Escherichia coli. Put plainly: Antibacterial activity against Escherichia coli ATCC 25922 assessed as zone of inhibition at 1000 ug/ml after 24 hrs by agar diffusion method. The class given is functional. The note with it: ATCC 25922, 24 h, read-out: IZ. The essentials: as §2
Data set [11] has as its system Pseudomonas aeruginosa. Put plainly: Antibacterial activity against Pseudomonas aeruginosa ATCC 27853 assessed as zone of inhibition at 1000 ug/ml after 24 hrs by agar diffusion method. The note with it: ATCC 27853, 24 h, read-out: IZ. The class given is functional. The essentials: as §2
The subject of data set [12] is Bacillus subtilis. In words: Antibacterial activity against Bacillus subtilis assessed as zone of inhibition at 1000 ug/ml after 24 hrs by agar diffusion method. The note with it: read-out: IZ. The class given is functional. The essentials: as §2
In data set [13] the test system is Candida albicans. In words: Antifungal activity against Candida albicans at 500 ug/ml after 72 hrs by agar diffusion method. The class given is functional. The note with it: read-out: DIZ. An outline of the steps:
as §1

The subject of data set [14] is Aspergillus niger. In words: Antifungal activity against Aspergillus niger at 1000 ug/ml after 72 hrs by agar diffusion method. The class given is functional. The note with it: read-out: DIZ. The essentials:
as §1

For data set [15], the system named is Trichophyton rubrum. In words: Antifungal activity against Trichophyton rubrum at 1000 ug/ml after 72 hrs by agar diffusion method. The class given is functional. The note with it: read-out: DIZ. An outline of the steps:
as §1

Data set [16] has as its system Mus musculus. Put plainly: Toxicity in Swiss albino mouse assessed as behavioral changes at 1000 to 3000 mg/kg, po administered as single dose measured at 4th to 24th hrs. The class given is organism-based. More on the design: dose 1000-3000 mg/kg, route oral. The note with it: in vivo. The essentials: (§4)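 Single oral dose of 1000 to 3000 mg/kg, given as a fine suspension in double distilled water with Tween 80. Animals housed under a light/dark cycle. Toxic symptoms and behavioural changes were observed continuously at 4, 8, 12 and 24 h, and onset was recorded. Deaths were also recorded.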

Data set [17] has as its system Staphylococcus aureus. Put plainly: Antibacterial activity against Staphylococcus aureus assessed as zone of inhibition at 1000 ug/ml after 24 hrs by agar diffusion method. The class given is functional. The note with it: read-out: IZ. The essentials:
as §2

The test system of data set [18] is Aspergillus flavus. In words: Antifungal activity against Aspergillus flavus at 1000 ug/ml after 72 hrs by agar diffusion method. The note with it: read-out: DIZ. The class given is functional. The essentials: as §1
Data set [19] concerns Aspergillus flavus. Put plainly: Antifungal activity against Aspergillus flavus at 500 ug/ml after 72 hrs by agar diffusion method. The note with it: read-out: DIZ. The class given is functional. An outline of the steps:
as §1

Data set [20] deals with Salmonella typhimurium. Put plainly: Antibacterial activity against Salmonella Typhimurium assessed as zone of inhibition at 500 ug/ml after 24 hrs by agar diffusion method. The class given is functional, Salmonella enterica subsp. enterica serovar Typhimurium. The note with it: Salmonella enterica, read-out: IZ. The essentials:
as §2

Data set [21] concerns Candida albicans. Put plainly: Antifungal activity against Candida albicans at 1000 ug/ml after 72 hrs by agar diffusion method by agar diffusion method. The note with it: read-out: DIZ. The class given is functional. The essentials: as §1
Data set [22] has as its system Mus musculus. Put plainly: Toxicity in Swiss albino mouse assessed as mortality at 1000 to 3000 mg/kg, po administered as single dose measured at 4th to 24th hrs. The class given is organism-based. More on the design: dose 1000-3000 mg/kg, route oral. The note with it: in vivo. An outline of the steps:
as §4

In data set [23] the test system is Nannizzia gypsea. Put plainly: Antifungal activity against Microsporum gypseum at 1000 ug/ml after 72 hrs by agar diffusion method. The class given is functional. The note with it: read-out: DIZ. The essentials:
as §1

The test system of data set [24] is Aspergillus niger. Put plainly: Antifungal activity against Aspergillus niger at 500 ug/ml after 72 hrs by agar diffusion method. The class given is functional. The note with it: read-out: DIZ. The essentials:
as §1

For `COC(=O)/C=C1/C(=O)NC(=S)N1/N=C/c1c[nH]nc1-c1ccc(SC)cc1`, the zone of inhibition at 500 µg/mL was determined as 15 mm in the data set on Trichophyton rubrum [1]; 5 mm in the data set with Staphylococcus aureus [2]; 9 mm in the data set on Escherichia coli [3]; 9 mm in the data set with Bacillus subtilis [5]; 15 mm in the data set with Pseudomonas aeruginosa [6]; 15 mm with Clostridium perfringens [7]. The zone of inhibition at 500 µg/mL in the data set on Nannizzia gypsea [8] is 4 mm; in the data set on Candida albicans [13], 4 mm; in the data set with Aspergillus flavus [19], 6 mm; in the data set with Salmonella typhimurium [20] it was 11 mm; in the data set on Aspergillus niger [24] it was 9 mm. The zone of inhibition at 1000 µg/mL came to 16 mm with Clostridium perfringens [4]; 12 mm with Salmonella typhimurium [9]; 12 mm in the data set with Escherichia coli [10]; 16 mm in the data set on Pseudomonas aeruginosa [11]; 10 mm with Bacillus subtilis [12]; 10 mm in the data set with Aspergillus niger [14]. Further, the zone of inhibition at 1000 µg/mL in the data set on Trichophyton rubrum [15] stood at 16 mm; with Staphylococcus aureus [17], 6 mm; with Aspergillus flavus [18], 7 mm; with Candida albicans [21] it was 5 mm; in the data set with Nannizzia gypsea [23] it was 5 mm. The Activity result in the data set with Mus musculus [16] and in the data set with Mus musculus [22] was “Non-toxic” throughout.

As to `Cc1ccc(-c2n[nH]cc2-c2nc(-c3ccc(Br)cc3)c(-c3ccc(Br)cc3)[nH]2)cc1`, the zone of inhibition at 500 µg/mL in the data set on Trichophyton rubrum [1] came out at 2 mm; with Staphylococcus aureus [2] it was 2 mm; in the data set on Escherichia coli [3], 3 mm; in the data set with Bacillus subtilis [5] it was 3 mm; in the data set on Pseudomonas aeruginosa [6], 1 mm; in the data set with Clostridium perfringens [7] it was 2 mm. For the same compound, the zone of inhibition at 500 µg/mL was found to be 1 mm with Nannizzia gypsea [8]; 3 mm in the data set with Candida albicans [13]; 2 mm in the data set on Aspergillus flavus [19]; 3 mm in the data set on Salmonella typhimurium [20]; 2 mm in the data set on Aspergillus niger [24]. Moreover, the zone of inhibition at 1000 µg/mL in the data set with Clostridium perfringens [4] is 3 mm; with Salmonella typhimurium [9], 4 mm; in the data set with Escherichia coli [10], 4 mm; with Pseudomonas aeruginosa [11] it was 2 mm; in the data set on Bacillus subtilis [12], 4 mm; with Aspergillus niger [14] it was 3 mm. Besides, the zone of inhibition at 1000 µg/mL was found to be 3 mm in the data set on Trichophyton rubrum [15]; 3 mm with Staphylococcus aureus [17]; 3 mm in the data set on Aspergillus flavus [18]; 4 mm with Candida albicans [21]; 2 mm in the data set with Nannizzia gypsea [23].

Turning to `Clc1cc(-c2n[nH]cc2-c2nc(-c3ccc(Br)cc3)c(-c3ccc(Br)cc3)[nH]2)c(Cl)s1`, the zone of inhibition at 500 µg/mL was determined as 5 mm in the data set with Trichophyton rubrum [1]; 2 mm in the data set with Staphylococcus aureus [2]; 3 mm in the data set on Escherichia coli [3]; 1 mm in the data set with Bacillus subtilis [5]; 3 mm with Pseudomonas aeruginosa [6]; 4 mm with Clostridium perfringens [7]. Also, the zone of inhibition at 500 µg/mL with Nannizzia gypsea [8] was determined as 2 mm; in the data set with Candida albicans [13] it was 5 mm; in the data set with Aspergillus flavus [19] it was 3 mm; with Salmonella typhimurium [20] it was 1 mm; in the data set with Aspergillus niger [24], 3 mm. Moreover, the zone of inhibition at 1000 µg/mL in the data set with Clostridium perfringens [4] is 5 mm; in the data set with Salmonella typhimurium [9] it was 2 mm; with Escherichia coli [10], 4 mm; in the data set on Pseudomonas aeruginosa [11], 4 mm; in the data set on Bacillus subtilis [12] it was 2 mm; in the data set with Aspergillus niger [14] it was 4 mm. The zone of inhibition at 1000 µg/mL was 6 mm with Trichophyton rubrum [15]; 3 mm with Staphylococcus aureus [17]; 4 mm in the data set with Aspergillus flavus [18]; 6 mm in the data set with Candida albicans [21]; 3 mm in the data set on Nannizzia gypsea [23].

The record behind these values is ChEMBL document CHEMBL1806356, “Synthesis, characterization and antimicrobial studies of some new pyrazole incorporated imidazole derivatives” (Eur J Med Chem, 2011).
